Test results published in publication PMC10871334 (bioRxiv, 2024).
Entries after “also recorded” stand apart in the source; their conditions may differ.

Assays:
[1] = target: T1, SUGCT (Homo sapiens, UniProt Q9HAC7); test: Fluorometric SUGCT enzyme assay coupled to HMG-CoA reductase; format: biochemical; conditions: for SUGCT inhibition at 10 μM (in words): repurchased hits
T1 sequence (Q9HAC7 31-438 limits assumed): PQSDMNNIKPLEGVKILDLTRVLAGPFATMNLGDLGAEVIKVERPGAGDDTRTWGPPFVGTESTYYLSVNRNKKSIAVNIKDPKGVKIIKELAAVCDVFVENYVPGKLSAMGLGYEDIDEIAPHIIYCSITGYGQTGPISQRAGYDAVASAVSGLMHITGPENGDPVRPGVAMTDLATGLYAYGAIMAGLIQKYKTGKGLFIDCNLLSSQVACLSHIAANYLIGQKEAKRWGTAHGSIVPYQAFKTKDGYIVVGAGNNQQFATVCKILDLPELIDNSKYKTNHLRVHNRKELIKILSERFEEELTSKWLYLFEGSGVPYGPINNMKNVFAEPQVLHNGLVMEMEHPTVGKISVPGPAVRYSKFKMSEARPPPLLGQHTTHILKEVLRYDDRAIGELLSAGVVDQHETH

[2] = target: T2, human HMG-CoA reductase (HMGCR) (Homo sapiens, UniProt P04035); test: Spectrophotometric HMGCR counter-screen assay; format: biochemical; conditions: up to 100 μM
T2 sequence (P04035 426-888): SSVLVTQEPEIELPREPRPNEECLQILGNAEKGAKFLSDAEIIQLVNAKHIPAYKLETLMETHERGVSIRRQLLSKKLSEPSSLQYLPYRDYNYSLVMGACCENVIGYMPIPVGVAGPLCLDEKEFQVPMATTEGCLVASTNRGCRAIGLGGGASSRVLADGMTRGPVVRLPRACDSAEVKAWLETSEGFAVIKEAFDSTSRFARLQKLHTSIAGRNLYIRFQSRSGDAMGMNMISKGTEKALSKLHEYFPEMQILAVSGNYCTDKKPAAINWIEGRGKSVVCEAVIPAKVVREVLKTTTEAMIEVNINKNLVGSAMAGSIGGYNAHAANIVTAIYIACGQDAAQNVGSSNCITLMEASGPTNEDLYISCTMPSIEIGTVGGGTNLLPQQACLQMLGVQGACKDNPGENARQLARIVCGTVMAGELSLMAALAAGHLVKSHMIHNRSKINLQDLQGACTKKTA
Outline: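 Human HMGCR catalytic domain (residues 426–888), N-terminal His-tagged, expressed in E. coli and IMAC-purified. Assay contains 9 U/L HMGCR, 150 μM HMG-CoA, 300 μM NADPH, 4 mM DTT and 0.1% Triton X-100 in 100 mM potassium phosphate, pH 7.4. NADPH consumption is followed by absorbance at 340 nm.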

[3] = target: T1, SUGCT; format: biochemical; conditions: HMG-CoA as CoA donor, 30 minutes
[4] = tested on: SUGCT overexpressing GA1 HEK-293 cells; test: C5DC in SUGCT overexpressing GA1; format: cell-based, human; conditions: treatment of SUGCT overexpressing GA1 HEK-293 cells
Outline: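 Stable SUGCT overexpression in Flp-In 293 cells by co-transfection with Flp recombinase and selection in 100 μg/ml hygromycin B for 2–3 weeks. GCDH knocked out by CRISPR-Cas9, with single-clone sorting. Cells grown at 37°C, 5% CO2 in DMEM with 10% FBS. Metabolites extracted with cold methanol:acetonitrile:water 5:3:2 overnight at −80°C, then analysed by reverse-phase C18 LC-MS in positive mode.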

O=C(O)CCCC(=O)O [Glutarate, glutarate]
mode of inhibition ([1]; with respect to HMG, increases apparent Km for HMG): competitive inhibitor

CCCCC(=O)N(Cc1ccc(-c2ccccc2-c2nnn[nH]2)cc1)[C@H](C(=O)O)C(C)C [Valsartan]
SUGCT inhibition at 10 μM (in words) [1]: inhibited | IC50 ([1]; IC50 (SUGCT inhibition), standard assay, 100 mM potassium phosphate pH 7.4): 3.8 µM | inhibition at 10 µM ([1]; read-out: inhibition of SUGCT at 10 μM): > 50% | inhibition of HMGCR [2]: did not inhibit | conversion into a CoA ester by SUGCT [3]: no evidence | effect on C5DC / activity in cells [4]: did not observe a decrease in C5DC; also recorded: unable to detect activity

CCCCc1nc(Cl)c(CO)n1Cc1ccc(-c2ccccc2-c2nn[nH]n2)cc1 [losartan]
activity of Angiotensin II Receptor Blockers on SUGCT (in words) ([1]; each ARB measured in duplicate at 10 μM): inactive

O=C(O)CCc1nc(-c2ccccc2)c(-c2ccccc2)o1 [oxaprozin]
SUGCT inhibition at 10 μM (in words) [1]: inhibited

CC(C)c1nc(N(C)S(C)(=O)=O)nc(-c2ccc(F)cc2)c1/C=C/[C@@H](O)C[C@@H](O)CC(=O)O [rosuvastatin]
result in high throughput screen of FDA approved library ([1]; screening concentration 100 μM, coupled assay also detects HMGCR inhibitors): one of our hits

CCCCC(=O)N(Cc1ccc(-c2ccccc2-c2nn[nH]n2)cc1)[C@H](C(=O)OCC)C(C)C [valsartan ethyl ester, Valsartan ethyl ester]
effect on C5DC / activity in cells [4]: did not observe a decrease in C5DC
